Test results published in EPA's CvTdb concentration-time database.

Key:
Rat [1] = experiment: concentration in brain after dosing; conditions: 6 h; dosed: Perfluorohexane-1-sulphonic acid – potassium salt; 16 mg/kg; oral; Female; F344
Rat [2] = experiment: concentration in kidney after dosing; conditions: 24 h; dosed: Perfluorohexane-1-sulphonic acid – potassium salt; 16 mg/kg; oral; Female; Harlan Sprague Dawley
Rat [3] = experiment: concentration in plasma after dosing; conditions: dosed: Perfluorohexane-1-sulphonic acid – potassium salt, 4 mg/kg, oral, Male, F344
Rat [4] = experiment: concentration in plasma after dosing; conditions: dosed: Perfluorohexane-1-sulphonic acid – potassium salt, 4 mg/kg, oral, Male, F344; remark: listed apart in the source
Rat [5] = experiment: concentration in plasma after dosing; conditions: dosed: Perfluorohexane-1-sulphonic acid – potassium salt, 4 mg/kg, oral, Male, F344; remark: listed apart in the source
Rat [6] = experiment: concentration in brain after dosing; conditions: 24 h; dosed: Perfluorohexane-1-sulphonic acid – potassium salt; 16 mg/kg; oral; Female; Harlan Sprague Dawley
Rat [7] = experiment: concentration in kidney after dosing; conditions: 192 h; dosed: Perfluorohexane-1-sulphonic acid – potassium salt; 16 mg/kg; oral; Female; Harlan Sprague Dawley
Rat [8] = experiment: concentration in liver after dosing; conditions: 192 h; dosed: Perfluorohexane-1-sulphonic acid – potassium salt; 16 mg/kg; oral; Female; Harlan Sprague Dawley
Rat [9] = experiment: concentration in plasma after dosing; conditions: 2 h; dosed: Pyridine; 10 mg/kg; iv; Male; F344
Rat [10] = experiment: concentration in plasma after dosing; conditions: dosed: Pyridine, 25 mg/kg, oral, Male, F344
Rat [11] = experiment: concentration in plasma after dosing; conditions: dosed: Pyridine, 25 mg/kg, oral, Female, Harlan Sprague-Dawley
rat [12] = experiment: concentration in blood after dosing; negative times count back from the end of exposure; conditions: dosed: trichloroethylene, 50 ppm, inhalation, duration: 4 hr, male, Sprague Dawley
Mouse [13] = experiment: concentration in plasma after dosing; conditions: dosed: 2,4-Dichlorophenoxyacetic acid, 1.0 mg/kg, iv, Male, B6C3F1
Mouse [14] = experiment: concentration in plasma after dosing; conditions: 2.5 min; dosed: 2,4-Dichlorophenoxyacetic acid; 1.0 mg/kg; oral; Male; B6C3F1
Rat [15] = experiment: concentration in plasma after dosing; conditions: dosed: 2,4-Dichlorophenoxyacetic acid, 7.0 mg/kg, oral, Male, Sprague-Dawley
Hamster = experiment: concentration in plasma after dosing; conditions: dosed: 2,4-Dichlorophenoxyacetic acid, 40 mg/kg, oral, Male, Syrian Golden
How it was run: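 A PubMed search, classifier screening and manual review identified published in vivo toxicokinetic studies, which together with two structured collections supplied concentration-versus-time and amount-versus-time points. Points were mostly digitised from plot screenshots with WebPlotDigitizer, otherwise copied from tables. Dose, route, subject details and medium were hand-curated from each paper, and sampling and analytical methods are those of the sources, often unreported.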

Rat [16] = experiment: concentration in plasma after dosing; conditions: 2 min; dosed: Methyleugenol; 37 mg/kg; iv; Female; F344
Rat [17] = experiment: concentration in plasma after dosing; conditions: dosed: Methyleugenol, 37 mg/kg, oral, Female, F344/N
Mouse [18] = experiment: concentration in plasma after dosing; conditions: 2 h; dosed: 2-Hydroxy-4-methoxybenzophenone; 250 mg/kg; oral; Female; B6C3F1
Mouse [19] = experiment: concentration in plasma after dosing; conditions: 10 min; dosed: 2-Hydroxy-4-methoxybenzophenone; 50 mg/kg; iv; Male; B6C3F1
Rat [20] = experiment: concentration in plasma after dosing; conditions: dosed: 2-Hydroxy-4-methoxybenzophenone, 500 mg/kg, oral, Male, F344
Mouse [21] = experiment: concentration in plasma after dosing; conditions: 10 min; dosed: 2-Hydroxy-4-methoxybenzophenone; 500 mg/kg; oral; Female; B6C3F1
Rat [22] = experiment: concentration in plasma after dosing; conditions: 0.5 h; dosed: alpha-Thujone; 50 mg/kg; oral; Female; Harlan Sprague Dawley
Rat [23] = experiment: concentration in plasma after dosing; conditions: 10 min; dosed: alpha-Thujone; 50 mg/kg; oral; Female; Harlan Sprague Dawley
Rat [24] = experiment: concentration in brain after dosing; conditions: 1.5 h; dosed: alpha-Thujone; 25 mg/kg; oral; Male; Harlan Sprague Dawley
Rat [25] = experiment: concentration in brain after dosing; conditions: 5 min; dosed: alpha-Thujone; 25 mg/kg; oral; Male; Harlan Sprague Dawley
Rat [26] = experiment: concentration in plasma after dosing; conditions: 10 min; dosed: alpha-Thujone; 25 mg/kg; oral; Male; Harlan Sprague Dawley
Rat [27] = experiment: concentration in plasma after dosing; conditions: 1.5 h; dosed: alpha-Thujone; 50 mg/kg; oral; Female; Harlan Sprague Dawley
Rat [28] = experiment: concentration in plasma after dosing; conditions: 3 h; dosed: Primidone; 130 mg/kg; oral; Male; Harlan Sprague Dawley

O=S(=O)([O-])C(F)(F)C(F)(F)C(F)(F)C(F)(F)C(F)(F)C(F)(F)F.[K+] [Perfluorohexane-1-sulphonic acid – potassium salt]
Conditions | concentration in brain [ng/g] | concentration in kidney [ng/g] | concentration in liver [ng/g]
Rat [1] | 1620 | – | –
Rat [2] | – | 24300 | –
Rat [6] | 701 | – | –
Rat [7] | – | 1560 | –
Rat [8] | – | – | 1660

Conditions | concentration in plasma [ng/mL]
Rat [3], 3 h | 29800
Rat [3], 192 h | 18200
Rat [3], 1200 h | 6240
Rat [4], 1 h | 18800
Rat [4], 12 h | 32300
Rat [4], 864 h | 6150
Rat [5], 1 h | 23200
Rat [5], 24 h | 28900
Rat [5], 864 h | 9040

c1ccncc1 [Pyridine]
Conditions | concentration in plasma [ng/mL]
Rat [9] | 1320

concentration in plasma [ng/mL]
Conditions | 1 h | 4 h | 5 min | 8 h
Rat [10] | – | 15900 | 7460 | –
Rat [11] | 21100 | – | – | 15100

OCC(Cl)(Cl)Cl [trichloroethanol (free)]
rat [12]
Conditions | concentration in blood [ng/mL]
0.1894 h | 1660
0.429 h | 1600
0.9471 h | 1580
1.964 h | 1500
3.996 h | 1440
5.928 h | 1510
7.943 h | 1140
9.955 h | 1050
11.95 h | 1030
13.94 h | 1040
15.88 h | 449
17.91 h | 747

rat [12], during exposure
Conditions | concentration in blood [ng/mL]
-180 s | 1690
-2.968 h | 427
-1.958 h | 1200
-1.022 h | 1260

O=C(O)COc1ccc(Cl)cc1Cl [2,4-Dichlorophenoxyacetic acid]
concentration in plasma [ng/mL]
Conditions | Hamster | Mouse [13] | Rat [15]
0.25 h | 57000 | – | 9530
0.5 h | 88000 | 6070 | 10100
1 h | 40700 | – | –
1.5 h | 16600 | – | –
2 h | 12000 | – | 13900
2.5 min | – | 8150 | 4360
3 h | – | 446 | 2020
4 h | 3730 | – | 2030
5 h | – | – | 3730
5 min | 26600 | – | –
6 h | 1400 | – | 776
10 h | 34300 | – | –
10 min | – | 8340 | 8480

Conditions | concentration in plasma [ng/mL]
Mouse [14] | 1730

C=CCc1ccc(OC)c(OC)c1 [Methyleugenol]
Conditions | concentration in plasma [ng/mL]
Rat [16] | 47500

Rat [17]
Conditions | concentration in plasma [ng/mL]
6 h | 6.14
10 min | 424

O=C(c1ccccc1)c1ccc(O)cc1O [2,4-Dihydroxybenzophenone]
Conditions | concentration in plasma [ng/mL]
Mouse [18] | 472
Mouse [19] | 3210
Mouse [21] | 4230

Rat [20]
Conditions | concentration in plasma [ng/mL]
0.5 h | 236
12 h | 151

CC(C)[C@]12CC(=O)[C@H](C)[C@H]1C2 [alpha-Thujone]
Conditions | concentration in brain [ng/g] | concentration in plasma [ng/mL]
Rat [22] | – | 433
Rat [23] | – | 1160
Rat [24] | 359 | –
Rat [25] | 754 | –
Rat [26] | – | 243
Rat [27] | – | 323

CCC1(c2ccccc2)C(=O)NCNC1=O [Primidone]
Conditions | concentration in plasma [ng/mL]
Rat [28] | 108000
